Source: ChEMBL document CHEMBL5385870, “Amide containing NBTI antibacterials with reduced hERG inhibition, retained antimicrobial activity against gram-positive bacteria and in vivo efficacy” (Eur J Med Chem, 2023)
Converted amounts (≈) assume the structure as drawn.

How the values were obtained:
Escherichia coli [1] = assay: Antimicrobial activity against multidrug-resistant Escherichia coli assessed as reduction in bacterial growth incubated for 20 hrs by broth microdilution analysis; type: functional
In short: (§1)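 MIC was determined by broth microdilution per CLSI/EUCAST. Inoculum was 10^5 CFU/mL in cation-adjusted Mueller-Hinton broth with TES, with compounds in DMSO, incubated 20 h at 35 °C. MIC was read visually as the lowest concentration without turbidity. Tetracycline was the plate control.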

Staphylococcus aureus [2] = assay: Antimicrobial activity against cefoxitin/gentamicin/kanamycin/rifampicin/streptomycin/sulfamethoxazole/tetracycline-resistant Staphylococcus aureus assessed as reduction in bacterial growth incubated for 20 hrs by broth microdilution analysis; type: functional; in short: as §1
[3] = Inhibition of Escherichia coli DNA topoisomerase 4 relaxation activity measured for 30 mins
In short: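 TopoIV relaxation plate assay: 1.5 U enzyme with 0.75 µg supercoiled pNO1 plasmid, inhibitor in 10% DMSO/0.008% Tween-20, 37 °C 30 min; E. coli buffer 40 mM HEPES-KOH pH 7.6 with 1 mM ATP, S. aureus buffer 50 mM Tris pH 7.5 with 1.5 mM ATP. Triplex capture, Diamond dye fluorescence 495/537 nm.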

DNA gyrase [4] = molecular target: DNA gyrase (Staphylococcus aureus, UniProt P0A0K8+P20831); assay: Inhibition of Staphylococcus aureus DNA gyrase supercoiling incubated for 30 mins in presence of ATP; type: protein-complex assay
In short: (§2)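 Gyrase supercoiling plate assay (triplex capture on streptavidin plates with immobilized biotinylated oligonucleotide): 1.5 U enzyme, 0.75 µg relaxed pNO1 plasmid, inhibitor in 10% DMSO/0.008% Tween-20, 37 °C 30 min, 30 µl. Buffer for E. coli: 35 mM Tris pH 7.5, 1 mM ATP; S. aureus: 40 mM HEPES-KOH pH 7.6, 2 mM ATP, 500 mM K-glutamate. Diamond dye fluorescence (ex 495/em 537 nm). Pre-screen 100 and 1 µM; IC50 from seven concentrations by four-parameter fit, mean of two runs.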

Escherichia coli [5] = assay: Antimicrobial activity against Escherichia coli ATCC 25922 assessed as reduction in bacterial growth incubated for 20 hrs by broth microdilution analysis; type: functional
DNA gyrase [6] = molecular target: DNA gyrase (Escherichia coli, UniProt P0AES4+P0AES6); assay: Inhibition of Escherichia coli DNA gyrase supercoiling incubated for 30 mins in presence of ATP; type: protein-complex assay; in short: as §2
Topoisomerase IV = Topoisomerase IV (Staphylococcus aureus, UniProt P0C1S7+P0C1U9); assay: Inhibition of Staphylococcus aureus DNA topoisomerase 4 relaxation activity measured for 30 mins; type: protein-complex assay
In short: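 TopoIV relaxation plate assay: 1.5 U enzyme with 0.75 µg supercoiled pNO1 plasmid, inhibitor in 10% DMSO/0.008% Tween-20, 37 °C 30 min; E. coli buffer 40 mM HEPES-KOH pH 7.6 with 1 mM ATP, S. aureus buffer 50 mM Tris pH 7.5 with 1.5 mM ATP.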

[7] = molecular target: DNA topoisomerase 2-alpha (Homo sapiens) (UniProt P11388); assay: Inhibition of human DNA topoisomerase 2-alpha assessed as residual activity at 100 uM incubated for 30 mins relative to control
Acinetobacter baumannii = assay: Antimicrobial activity against Acinetobacter baumannii assessed as reduction in bacterial growth incubated for 20 hrs by broth microdilution analysis; type: functional
Pseudomonas aeruginosa = assay: Antimicrobial activity against Pseudomonas aeruginosa RDK 184 assessed as reduction in bacterial growth incubated for 20 hrs by broth microdilution analysis; type: functional
[8] = molecular target: Voltage-gated inwardly rectifying potassium channel KCNH2 (Homo sapiens, UniProt Q12809); assay: Inhibition of hERG fluorescence polarization assay; type: toxicity
Enterococcus faecalis = assay: Antimicrobial activity against Enterococcus faecalis DRK 057 assessed as reduction in bacterial growth incubated for 20 hrs by broth microdilution analysis; type: functional
hERG [9] = assay: Selectivity index, ratio of IC50 for inhibition of hERG fluorescence polarization assay to MIC for antimicrobial activity against multidrug-resisitant Staphylococcus aureus assessed as reduction in bacterial growth; type: toxicity; settings: human; read-out: Selectivity Index
hERG [10] = assay: Selectivity index, ratio of IC50 for inhibition of hERG fluorescence polarization assay to MIC for antimicrobial activity against Staphylococcus aureus ATCC 29213 assessed as reduction in bacterial growth; type: toxicity; settings: human; read-out: Selectivity Index
Staphylococcus aureus [11] = assay: Antimicrobial activity against cefoxitin/ciprofloxacin/clindamycin/erythromycin/tetracycline/thiamulin/trimethoprim-resistant Staphylococcus aureus assessed as reduction in bacterial growth incubated for 20 hrs by broth microdilution analysis; type: functional; in short: as §1
Escherichia coli [12] = assay: Antimicrobial activity against Escherichia coli D22 assessed as reduction in bacterial growth incubated for 20 hrs by broth microdilution analysis; type: functional
Escherichia coli [13] = assay: Antimicrobial activity against Escherichia coli N43 assessed as reduction in bacterial growth incubated for 20 hrs by broth microdilution analysis; type: functional
Staphylococcus aureus [14] = assay: Antimicrobial activity against Staphylococcus aureus ATCC 29213 assessed as reduction in bacterial growth incubated for 20 hrs by broth microdilution analysis; type: functional; in short: as §1
[15] = Antimicrobial activity against Salmonella alachua RDK 030c assessed as reduction in bacterial growth incubated for 20 hrs by broth microdilution analysis; type: functional
Klebsiella pneumoniae = assay: Antimicrobial activity against Klebsiella pneumoniae assessed as reduction in bacterial growth incubated for 20 hrs by broth microdilution analysis; type: functional
HepG2 = assay: Cytotoxicity against human HepG2 cells assessed as inhibition of cell growth at 50 uM incubated for 72 hrs by […]; type: functional; parameters: scale not given: the % may be the effect or the level left
In short: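 HepG2 in DMEM with 10% FBS, 2 mM glutamine, penicillin/streptomycin, 37 °C, 5% CO₂; seeded 8,000 cells/well, attached overnight, then treated 1.25–100 µM or vehicle for 72 h. Metabolic activity by CellTiter 96 Aqueous One (MTS) absorbance 492 nm.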

Staphylococcus aureus [16] = assay: Antimicrobial activity against multidrug-resistant Staphylococcus aureus assessed as reduction in bacterial growth incubated for 20 hrs by broth microdilution analysis; type: functional; in short: as §1
[17] = Acute toxicity in zebrafish embryos assessed as lethal concentration compound administered from 6 hrs post fertilization and measured after 120 hrs post fertilization; parameters: species or system Danio rerio; settings: in vivo
In short: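 Wild-type AB zebrafish embryos in E3 medium at 28 °C were exposed by immersion from 6 hpf to 0.39–25 µg/mL (top dose 12.5 µg/mL for one compound), with DMSO at most 0.25%. Controls were 0.25% DMSO and 25 µg/mL doxorubicin. Embryos were inspected daily for death and toxicity signs through 120 hpf. Runs were in triplicate, with 24 embryos per concentration.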

Chain of Topoisomerase IV (P0C1U9 whole entry): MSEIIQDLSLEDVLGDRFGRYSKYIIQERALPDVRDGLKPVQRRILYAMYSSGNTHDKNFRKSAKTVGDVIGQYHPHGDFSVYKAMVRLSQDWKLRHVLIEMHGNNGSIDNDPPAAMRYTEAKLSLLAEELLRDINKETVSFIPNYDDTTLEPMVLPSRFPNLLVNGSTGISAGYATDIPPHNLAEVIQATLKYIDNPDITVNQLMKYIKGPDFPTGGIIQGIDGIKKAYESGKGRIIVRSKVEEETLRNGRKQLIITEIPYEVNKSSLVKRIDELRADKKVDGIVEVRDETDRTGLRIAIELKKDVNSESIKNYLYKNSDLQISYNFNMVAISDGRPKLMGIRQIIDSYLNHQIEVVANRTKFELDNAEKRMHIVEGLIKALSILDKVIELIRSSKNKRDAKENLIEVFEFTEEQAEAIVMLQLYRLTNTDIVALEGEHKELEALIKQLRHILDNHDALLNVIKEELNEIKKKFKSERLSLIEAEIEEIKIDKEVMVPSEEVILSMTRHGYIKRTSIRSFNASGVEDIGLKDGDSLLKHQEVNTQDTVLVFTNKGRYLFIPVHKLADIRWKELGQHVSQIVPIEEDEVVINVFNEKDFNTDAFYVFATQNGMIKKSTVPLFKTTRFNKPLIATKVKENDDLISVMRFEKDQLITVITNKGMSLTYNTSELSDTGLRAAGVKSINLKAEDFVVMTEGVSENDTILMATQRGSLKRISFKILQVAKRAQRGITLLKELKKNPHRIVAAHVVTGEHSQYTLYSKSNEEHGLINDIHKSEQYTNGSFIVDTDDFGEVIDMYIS
Chain of Topoisomerase IV (P0C1S7 whole entry): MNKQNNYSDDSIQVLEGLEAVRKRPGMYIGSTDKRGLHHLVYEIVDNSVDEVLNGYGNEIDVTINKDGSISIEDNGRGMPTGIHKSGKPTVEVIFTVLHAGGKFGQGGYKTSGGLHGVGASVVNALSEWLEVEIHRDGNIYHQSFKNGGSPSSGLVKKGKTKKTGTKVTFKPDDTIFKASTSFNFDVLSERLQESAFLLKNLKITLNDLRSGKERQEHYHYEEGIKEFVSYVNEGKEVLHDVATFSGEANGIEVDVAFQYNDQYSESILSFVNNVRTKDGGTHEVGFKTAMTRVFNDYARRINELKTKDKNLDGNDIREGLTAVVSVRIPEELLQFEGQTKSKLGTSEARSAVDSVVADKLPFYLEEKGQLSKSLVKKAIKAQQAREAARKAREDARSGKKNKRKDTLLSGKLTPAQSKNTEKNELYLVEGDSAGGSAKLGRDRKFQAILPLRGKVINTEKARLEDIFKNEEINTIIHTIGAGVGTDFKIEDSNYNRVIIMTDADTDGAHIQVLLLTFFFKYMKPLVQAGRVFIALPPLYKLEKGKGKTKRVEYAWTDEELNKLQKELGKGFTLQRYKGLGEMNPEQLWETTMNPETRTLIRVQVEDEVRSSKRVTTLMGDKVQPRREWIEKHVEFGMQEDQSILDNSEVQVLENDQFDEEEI
Chain of Voltage-gated inwardly rectifying potassium channel KCNH2 (Q12809 whole entry): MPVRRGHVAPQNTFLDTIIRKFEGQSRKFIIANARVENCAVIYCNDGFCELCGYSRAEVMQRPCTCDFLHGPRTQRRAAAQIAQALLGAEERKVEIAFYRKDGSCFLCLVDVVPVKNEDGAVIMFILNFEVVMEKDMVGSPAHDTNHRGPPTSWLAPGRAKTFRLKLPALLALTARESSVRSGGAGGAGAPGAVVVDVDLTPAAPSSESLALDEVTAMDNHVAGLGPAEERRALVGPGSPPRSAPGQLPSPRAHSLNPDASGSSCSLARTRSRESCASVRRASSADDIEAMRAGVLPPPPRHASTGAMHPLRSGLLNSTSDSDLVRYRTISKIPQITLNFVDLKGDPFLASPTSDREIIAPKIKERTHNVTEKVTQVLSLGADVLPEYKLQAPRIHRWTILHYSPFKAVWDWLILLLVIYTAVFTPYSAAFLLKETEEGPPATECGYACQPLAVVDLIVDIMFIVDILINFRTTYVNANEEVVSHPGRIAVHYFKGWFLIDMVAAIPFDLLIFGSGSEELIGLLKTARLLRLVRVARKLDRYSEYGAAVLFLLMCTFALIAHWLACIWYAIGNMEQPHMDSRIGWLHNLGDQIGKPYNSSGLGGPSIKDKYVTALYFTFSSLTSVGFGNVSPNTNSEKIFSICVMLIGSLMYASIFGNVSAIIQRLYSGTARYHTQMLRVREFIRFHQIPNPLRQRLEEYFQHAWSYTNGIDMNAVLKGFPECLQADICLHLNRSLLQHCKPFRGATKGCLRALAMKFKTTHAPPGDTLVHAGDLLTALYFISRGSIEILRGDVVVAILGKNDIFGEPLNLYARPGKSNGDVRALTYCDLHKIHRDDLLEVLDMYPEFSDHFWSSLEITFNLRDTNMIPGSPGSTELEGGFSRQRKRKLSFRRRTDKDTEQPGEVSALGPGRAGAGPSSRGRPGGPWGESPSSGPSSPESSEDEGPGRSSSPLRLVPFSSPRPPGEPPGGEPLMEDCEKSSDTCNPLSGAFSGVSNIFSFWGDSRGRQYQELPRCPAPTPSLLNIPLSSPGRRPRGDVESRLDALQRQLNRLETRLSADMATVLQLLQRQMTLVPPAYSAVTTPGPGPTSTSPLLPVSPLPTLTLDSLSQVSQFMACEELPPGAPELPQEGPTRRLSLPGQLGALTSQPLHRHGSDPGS
Chain of DNA topoisomerase 2-alpha (Homo sapiens) (P11388 whole entry): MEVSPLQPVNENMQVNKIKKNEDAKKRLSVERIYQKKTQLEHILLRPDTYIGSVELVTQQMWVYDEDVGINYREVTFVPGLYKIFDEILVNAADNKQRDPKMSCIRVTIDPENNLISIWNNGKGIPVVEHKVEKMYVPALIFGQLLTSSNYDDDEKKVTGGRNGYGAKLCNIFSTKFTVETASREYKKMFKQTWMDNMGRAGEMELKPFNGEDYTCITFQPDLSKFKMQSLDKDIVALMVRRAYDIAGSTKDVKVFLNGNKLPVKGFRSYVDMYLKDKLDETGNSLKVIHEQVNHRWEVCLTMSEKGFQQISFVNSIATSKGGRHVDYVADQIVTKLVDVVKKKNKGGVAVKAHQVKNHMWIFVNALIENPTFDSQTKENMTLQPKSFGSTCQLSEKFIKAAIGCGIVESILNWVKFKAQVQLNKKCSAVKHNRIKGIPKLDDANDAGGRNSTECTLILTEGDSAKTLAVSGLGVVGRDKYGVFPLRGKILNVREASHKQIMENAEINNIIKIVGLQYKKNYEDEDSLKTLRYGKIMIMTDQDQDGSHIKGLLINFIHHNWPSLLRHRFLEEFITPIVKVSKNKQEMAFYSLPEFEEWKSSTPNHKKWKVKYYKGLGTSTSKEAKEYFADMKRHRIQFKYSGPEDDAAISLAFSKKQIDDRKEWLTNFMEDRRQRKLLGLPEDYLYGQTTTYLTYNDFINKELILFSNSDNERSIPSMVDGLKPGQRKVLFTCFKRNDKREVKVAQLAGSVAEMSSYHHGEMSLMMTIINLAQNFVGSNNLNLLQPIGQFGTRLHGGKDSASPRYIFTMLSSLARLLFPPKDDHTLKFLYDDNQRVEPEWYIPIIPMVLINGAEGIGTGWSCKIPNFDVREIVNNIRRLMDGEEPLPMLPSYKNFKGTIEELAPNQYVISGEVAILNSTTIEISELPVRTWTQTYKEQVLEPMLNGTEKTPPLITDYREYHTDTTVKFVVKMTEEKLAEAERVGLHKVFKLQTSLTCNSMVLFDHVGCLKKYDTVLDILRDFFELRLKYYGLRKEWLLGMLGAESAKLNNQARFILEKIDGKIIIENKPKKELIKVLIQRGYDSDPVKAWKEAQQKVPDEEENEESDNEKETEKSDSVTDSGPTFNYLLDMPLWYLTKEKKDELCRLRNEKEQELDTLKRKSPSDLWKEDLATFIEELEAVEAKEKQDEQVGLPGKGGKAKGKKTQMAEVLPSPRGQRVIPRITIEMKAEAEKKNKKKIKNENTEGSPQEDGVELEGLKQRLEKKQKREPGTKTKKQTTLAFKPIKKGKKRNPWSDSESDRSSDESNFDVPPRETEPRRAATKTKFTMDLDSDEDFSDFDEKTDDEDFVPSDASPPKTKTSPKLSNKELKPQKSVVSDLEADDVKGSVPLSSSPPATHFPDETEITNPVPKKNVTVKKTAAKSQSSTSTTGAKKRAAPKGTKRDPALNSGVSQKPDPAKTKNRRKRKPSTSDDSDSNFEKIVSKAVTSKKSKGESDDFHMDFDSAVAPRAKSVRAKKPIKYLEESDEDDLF

Compound	MIC (Escherichia coli [1])	MIC (Staphylococcus aureus [2])	IC50 [3]	IC50 (DNA gyrase [4])	MIC (Escherichia coli [5])	IC50 (DNA gyrase [6])	IC50 (Topoisomerase IV)	Activity [7]	MIC (Acinetobacter baumannii)	MIC (Pseudomonas aeruginosa)	IC50 [8]	MIC (Enterococcus faecalis)	selectivity ratio (hERG [9])	selectivity ratio (hERG [10])	MIC (Staphylococcus aureus [11])	MIC (Escherichia coli [12])	MIC (Escherichia coli [13])	MIC (Staphylococcus aureus [14])	MIC [15]	MIC (Klebsiella pneumoniae)	other results
COc1ccc2nccc(CCN3CCC(NC(=O)c4ccc(I)c(F)c4)CC3)c2n1	> 240 µM	0.058 µM (≈ 0.031 µg/mL)	43 nM	114 nM	240 µM	277 nM	261 nM	102%	240 µM	> 240 µM	96 nM	0.468 µM (≈ 0.25 µg/mL)	0.41	1.65	0.234 µM	0.468 µM	0.234 µM	0.058 µM	> 240 µM	> 240 µM	Activity (HepG2): 89%; MIC (Staphylococcus aureus [16]): 0.234 µM (≈ 0.125 µg/mL)
CN(C)[C@@H]1C(O)=C(C(N)=O)C(=O)[C@@]2(O)C(O)=C3C(=O)c4c(O)cccc4[C@@](C)(O)[C@H]3C[C@@H]12 [TETRACYCLINE]	> 4 µg/mL	–	–	–	1 µg/mL	–	–	–	> 4 µg/mL	–	–	–	–	–	> 4 µg/mL	1 µg/mL	0.25 µg/mL	0.25 µg/mL	–	> 4 µg/mL	–
COc1ccc2nccc(OC[C@H]3CC[C@H](NC(=O)c4cc(F)c(Br)c(F)c4)CC3)c2n1	> 64.8 µM	> 64.8 µM	> 100000 nM	> 100000 nM	64.8 µM	> 100000 nM	> 100000 nM	101%	> 64.8 µM	> 64.8 µM	> 30000 nM	> 64.8 µM	≥ 0.119	≥ 0.119	64.8 µM	64.8 µM	64.8 µM	253 µM	> 64.8 µM	> 64.8 µM	Activity (HepG2): 90%; MIC (Staphylococcus aureus [16]): > 64.8 µM
COc1ccc2nccc(CCN3CCC(NC(=O)c4cc(F)c(Cl)c(F)c4)CC3)c2n1	> 278 µM	0.137 µM (≈ 0.0631 µg/mL)	41 nM	220 nM	69.4 µM	236 nM	177 nM	101%	4.34 µM	> 278 µM	178 nM	2.17 µM (≈ 1 µg/mL)	0.656	1.3	0.271 µM	0.542 µM	0.135 µM	0.137 µM	> 278 µM	> 278 µM	Activity (HepG2): 84%; MIC (Staphylococcus aureus [16]): 0.271 µM (≈ 0.125 µg/mL)
COc1ccc2nccc(OC[C@H]3CC[C@H](NC(=O)c4ccc(I)c(F)c4)CC3)c2n1	> 239 µM	> 239 µM	> 100000 nM	> 100000 nM	239 µM	> 100000 nM	> 100000 nM	99.1%	> 239 µM	> 239 µM	> 30000 nM	> 239 µM	≥ 0.125	≥ 0.125	239 µM	239 µM	239 µM	239 µM	> 239 µM	> 239 µM	Activity (HepG2): 96%; MIC (Staphylococcus aureus [16]): > 239 µM
COc1ccc2nccc(CCN3CCC(NC(=O)c4cc(F)c(Br)c(F)c4)CC3)c2n1	253 µM	0.061 µM (≈ 0.0308 µg/mL)	40 nM	108 nM	63.3 µM	114 nM	84 nM	102%	3.96 µM	> 253 µM	122 nM	0.495 µM (≈ 0.25 µg/mL)	0.493	1.99	0.247 µM	0.247 µM	0.061 µM	0.061 µM	> 253 µM	> 253 µM	LC50 at 114 h [17]: > 25 µg/mL; Activity (HepG2): 61%; MIC (Staphylococcus aureus [16]): 0.125 µM (≈ 0.0632 µg/mL)
COc1ccc2nccc(OC[C@H]3CC[C@H](NC(=O)c4cc(F)c(Cl)c(F)c4)CC3)c2n1	> 277 µM	277 µM (≈ 128 µg/mL)	> 100000 nM	> 100000 nM	277 µM	> 100000 nM	> 100000 nM	100%	> 277 µM	> 277 µM	> 30000 nM	> 277 µM	≥ 0.108	≥ 0.108	277 µM	277 µM	277 µM	277 µM	> 277 µM	> 277 µM	Activity (HepG2): 96%; MIC (Staphylococcus aureus [16]): > 277 µM
